# Measurements reported in ChEMBL document CHEMBL1811902, “Thermodynamic and biological evaluation of a thrombin binding aptamer modified with several unlocked nucleic acid (UNA) monomers and a 2'-C-piperazino-UNA monomer” (Bioorg Med Chem, 2011).
# pKd: −log10 of the molar value.
# Experiments:
# Prothrombin = Prothrombin (Homo sapiens, UniProt P00734); assay: Binding affinity to thrombin at 37 degC by isothermal titration calorimetry
# How it was run: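 ITC at 37 °C. One 0.2 µL pre-injection, discarded, then 19 × 2 µL injections. Heat of dilution from aptamer-into-buffer injections subtracted.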
# [1] = Thermodynamic stability in pH 7.0 buffer containing 100 mM Kcl, 10 mM sodium cacodylate; assay type: physicochemical
# How it was run: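 UV melting at 295 nm over 5–95 °C at 0.2 °C/min. Samples annealed 5 min at 80 °C, then slowly cooled. Nine strand concentrations spanning 10^-5–10^-6 M, set from absorbance above 80 °C. Heating and cooling profiles recorded. Thermodynamic parameters from non-linear fitting of melting curves with a unimolecular transition model.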
# Plasma [2] = assay: Anticoagulant activity in human plasma assessed as time required for clot formation in presence of compound minus time required for clot formation in absence of compound at 0.33 mM at 37 degC; assay type: functional
# How it was run: (§1)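 Pooled citrate plasma from four healthy donors. Thrombin reagent pre-incubated with aptamer at 0.33 mM for 5 min, then mixed with an equal volume of plasma. Clotting time (thrombin time, seconds) read at 37 °C on an automated coagulation analyser. Antithrombin effect taken as the extra clotting time over a water-added reference.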
# Plasma [3] = assay: Anticoagulant activity in human plasma assessed as time required for clot formation at 0.33 mM at 37 degC; assay type: functional; how it was run: as §1
pKd (Prothrombin),Tm [1] [°C],Structure (SMILES),Time (Plasma [2]) [s],Time (Plasma [3]) [s]
5.80,45.4,Cc1cn([C@H]2C[C@H](OP(N)(=O)OC[C@@H]3C[C@@H](OP(N)(=O)OC[C@H]4O[C@@H](n5cnc6c(=O)[nH]c(N)nc65)C[C@@H]4OP(N)(=O)OC[C@H]4O[C@@H](n5cc(C)c(=O)[nH]c5=O)C[C@@H]4OP(N)(=O)OC[C@H]4O[C@@H](n5cnc6c(=O)[nH]c(N)nc65)C[C@@H]4OP(N)(=O)OC[C@H]4O[C@@H](n5cc(C)c(=O)[nH]c5=O)C[C@@H]4OP(N)(=O)OC[C@H]4O[C@@H](n5cnc6c(=O)[nH]c(N)nc65)C[C@@H]4OP(N)(=O)OC[C@H]4O[C@@H](n5cnc6c(=O)[nH]c(N)nc65)C[C@@H]4OP(N)(=O)OC[C@H]4O[C@@H](n5cc(C)c(=O)[nH]c5=O)C[C@@H]4OP(N)(=O)OC[C@H]4O[C@@H](n5cc(C)c(=O)[nH]c5=O)C[C@@H]4OP(N)(=O)OC[C@H]4O[C@@H](n5cnc6c(=O)[nH]c(N)nc65)C[C@@H]4OP(N)(=O)OC[C@H]4O[C@@H](n5cnc6c(=O)[nH]c(N)nc65)C[C@@H]4O)[C@H](n4cnc5c(=O)[nH]c(N)nc54)O3)[C@@H](COP(N)(=O)OC[C@@H](COP(N)(=O)O[C@H]3C[C@H](n4cnc5c(=O)[nH]c(N)nc54)O[C@@H]3COP(N)(=O)O[C@H]3C[C@H](n4cnc5c(=O)[nH]c(N)nc54)O[C@@H]3COC(=O)CCCC[C@@H]3SC[C@@H]4NC(=O)N[C@@H]43)O[C@H](CN3CCNCC3)n3ccc(=O)[nH]c3=O)O2)c(=O)[nH]c1=O (stereo not given in full),2.3,21.3
7.32,42.2,Cc1cn([C@H]2C[C@H](OP(N)(=O)OC[C@@H]3C[C@@H](OP(N)(=O)OC[C@H]4O[C@@H](n5cnc6c(=O)[nH]c(N)nc65)C[C@@H]4OP(N)(=O)OC[C@H]4O[C@@H](n5cc(C)c(=O)[nH]c5=O)C[C@@H]4OP(N)(=O)OC[C@H]4O[C@@H](n5cnc6c(=O)[nH]c(N)nc65)C[C@@H]4OP(N)(=O)OC[C@H]4O[C@@H](n5cc(C)c(=O)[nH]c5=O)C[C@@H]4OP(N)(=O)OC[C@H]4O[C@@H](n5cnc6c(=O)[nH]c(N)nc65)C[C@@H]4OP(N)(=O)OC[C@H]4O[C@@H](n5cnc6c(=O)[nH]c(N)nc65)C[C@@H]4OP(N)(=O)OC[C@H]4O[C@@H](n5cc(C)c(=O)[nH]c5=O)C[C@@H]4OP(N)(=O)OC[C@H]4O[C@@H](n5cc(C)c(=O)[nH]c5=O)C[C@@H]4OP(N)(=O)OC[C@H]4O[C@@H](n5cnc6c(=O)[nH]c(N)nc65)C[C@@H]4OP(N)(=O)OC[C@H]4O[C@@H](n5cnc6c(=O)[nH]c(N)nc65)C[C@@H]4O)[C@H](n4cnc5c(=O)[nH]c(N)nc54)O3)[C@@H](COP(N)(=O)O[C@H]3C[C@H](n4cc(C)c(=O)[nH]c4=O)O[C@@H]3COP(N)(=O)O[C@H]3C[C@H](n4cnc5c(=O)[nH]c(N)nc54)O[C@@H]3COP(N)(=O)O[C@H]3C[C@H](n4cnc5c(=O)[nH]c(N)nc54)O[C@@H]3COC(=O)CCCC[C@@H]3SC[C@@H]4NC(=O)N[C@@H]43)O2)c(=O)[nH]c1=O (stereo not given in full) [THROMBIN BINDING APTAMER],13.6,32.6
6.00,44.8,Cc1cn([C@H]2C[C@H](OP(N)(=O)OC[C@H]3O[C@@H](n4cnc5c(=O)[nH]c(N)nc54)C[C@@H]3OP(N)(=O)OC[C@H]3O[C@@H](n4cnc5c(=O)[nH]c(N)nc54)C[C@@H]3O)[C@@H](COP(N)(=O)OC[C@@H](COP(N)(=O)O[C@H]3C[C@H](n4cnc5c(=O)[nH]c(N)nc54)O[C@@H]3COP(N)(=O)O[C@H]3C[C@H](n4cnc5c(=O)[nH]c(N)nc54)O[C@@H]3COP(N)(=O)O[C@H]3C[C@H](n4cc(C)c(=O)[nH]c4=O)O[C@@H]3COP(N)(=O)O[C@H]3C[C@H](n4cnc5c(=O)[nH]c(N)nc54)O[C@@H]3COP(N)(=O)O[C@H]3C[C@H](n4c(C)cc(=O)[nH]c4=O)O[C@@H]3COP(N)(=O)O[C@H]3C[C@H](n4cnc5c(=O)[nH]c(N)nc54)O[C@@H]3COP(N)(=O)O[C@@H]3C[C@@H](COP(N)(=O)O[C@H]4C[C@H](n5cc(C)c(=O)[nH]c5=O)O[C@@H]4COP(N)(=O)O[C@H]4C[C@H](n5cc(C)c(=O)[nH]c5=O)O[C@@H]4COP(N)(=O)O[C@H]4C[C@H](n5cnc6c(=O)[nH]c(N)nc65)O[C@@H]4COP(N)(=O)O[C@H]4C[C@H](n5cnc6c(=O)[nH]c(N)nc65)O[C@@H]4COC(=O)CCCC[C@@H]4SC[C@@H]5NC(=O)N[C@@H]54)O[C@H]3n3cnc4c(=O)[nH]c(N)nc43)O[C@H](CN3CCNCC3)n3ccc(=O)[nH]c3=O)O2)c(=O)[nH]c1=O (stereo not given in full),3.5,22.5

# Second part, the compound before the results:
Structure (SMILES),pKd (Prothrombin),Tm [1] [°C],Time (Plasma [2]) [s],Time (Plasma [3]) [s]
Cc1cn([C@H]2C[C@H](OP(N)(=O)OC[C@H]3O[C@@H](n4cnc5c(=O)[nH]c(N)nc54)C[C@@H]3OP(N)(=O)OC[C@H]3O[C@@H](n4cnc5c(=O)[nH]c(N)nc54)C[C@@H]3O)[C@@H](COP(N)(=O)O[C@H]3C[C@H](n4cc(C)c(=O)[nH]c4=O)O[C@@H]3COP(N)(=O)O[C@H]3C[C@H](n4cnc5c(=O)[nH]c(N)nc54)O[C@@H]3COP(N)(=O)O[C@H]3C[C@H](n4cnc5c(=O)[nH]c(N)nc54)O[C@@H]3COP(N)(=O)OC[C@@H](COP(N)(=O)OC[C@@H](COP(N)(=O)OC[C@@H](COP(N)(=O)O[C@H]3C[C@H](n4cnc5c(=O)[nH]c(N)nc54)O[C@@H]3COP(N)(=O)O[C@@H]3C[C@@H](COP(N)(=O)O[C@H]4C[C@H](n5cc(C)c(=O)[nH]c5=O)O[C@@H]4COP(N)(=O)O[C@H]4C[C@H](n5c(C)cc(=O)[nH]c5=O)O[C@@H]4COP(N)(=O)O[C@H]4C[C@H](n5cnc6c(=O)[nH]c(N)nc65)O[C@@H]4COP(N)(=O)O[C@H]4C[C@H](n5cnc6c(=O)[nH]c(N)nc65)O[C@@H]4COC(=O)CCCC[C@@H]4SC[C@@H]5NC(=O)N[C@@H]54)O[C@H]3n3cnc4c(=O)[nH]c(N)nc43)O[C@H](CO)n3ccc(=O)[nH]c3=O)O[C@H](CO)n3cnc4c(=O)[nH]c(N)nc43)O[C@H](CO)n3ccc(=O)[nH]c3=O)O2)c(=O)[nH]c1=O (stereo not given in full),5.82,27,1.5,20.5
Cc1cn([C@H]2C[C@H](OP(N)(=O)OC[C@@H]3C[C@@H](OP(N)(=O)OC[C@H]4O[C@@H](n5cnc6c(=O)[nH]c(N)nc65)C[C@@H]4OP(N)(=O)OC[C@H](COP(N)(=O)OC[C@H]4O[C@@H](n5cnc6c(=O)[nH]c(N)nc65)C[C@@H]4OP(N)(=O)OC[C@H]4O[C@@H](n5cc(C)c(=O)[nH]c5=O)C[C@@H]4OP(N)(=O)OC[C@H]4O[C@@H](n5cnc6c(=O)[nH]c(N)nc65)C[C@@H]4OP(N)(=O)OC[C@H]4O[C@@H](n5cnc6c(=O)[nH]c(N)nc65)C[C@@H]4OP(N)(=O)OC[C@H]4O[C@@H](n5cc(C)c(=O)[nH]c5=O)C[C@@H]4OP(N)(=O)OC[C@H]4O[C@@H](n5cc(C)c(=O)[nH]c5=O)C[C@@H]4OP(N)(=O)OC[C@H]4O[C@@H](n5cnc6c(=O)[nH]c(N)nc65)C[C@@H]4OP(N)(=O)OC[C@H]4O[C@@H](n5cnc6c(=O)[nH]c(N)nc65)C[C@@H]4O)O[C@H](CO)n4ccc(=O)[nH]c4=O)[C@H](n4cnc5c(=O)[nH]c(N)nc54)O3)[C@@H](COP(N)(=O)OC[C@@H](COP(N)(=O)O[C@H]3C[C@H](n4cnc5c(=O)[nH]c(N)nc54)O[C@@H]3COP(N)(=O)O[C@H]3C[C@H](n4cnc5c(=O)[nH]c(N)nc54)O[C@@H]3COC(=O)CCCC[C@@H]3SC[C@@H]4NC(=O)N[C@@H]43)O[C@H](CO)n3ccc(=O)[nH]c3=O)O2)c(=O)[nH]c1=O (stereo not given in full),5.89,50.1,12.2,31.2
